Assay results: ChEMBL document CHEMBL2440084, “Design and bio-evaluation of indole derivatives as potent Kv1.5 inhibitors” (Bioorg Med Chem, 2013)

Key:
Homo sapiens = species: Homo sapiens; assay: Selectivity ratio of IC50 for human ERG channel to IC50 for human Kv1.5 channel
[1] = biological target: Voltage-gated inwardly rectifying potassium channel KCNH2 (Homo sapiens, UniProt Q12809); assay: Inhibition of human ERG channel expressed in CHO cells by whole cell patch clamp technique; format: cell-based
[2] = biological target: T1, Potassium voltage-gated channel subfamily A member 5 (Homo sapiens, UniProt P22460); assay: Inhibition of human Kv1.5 channel expressed in HEK293 cells by whole cell patch clamp technique; format: cell-based
Summary of the method: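 HEK 293 cells stably expressing hKv1.5 were grown at 37 °C with 10% FBS and 0.2 mg/mL geneticin, trypsinized and used the same day. Whole-cell I_Kur was evoked by 500-ms steps to +60 mV from -80 mV at 0.1 Hz, at 25 °C. Compound was applied ≥5 min after current stabilized. IC50 came from cell-by-cell Hill fits, ≥3 cells per concentration, mean ± SD, n = 3.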

Rattus norvegicus = species: Rattus norvegicus; assay: Prolongation of atrial effective refractory period in left atrium of Sprague-Dawley rat heart after 10 mins; format: functional, tissue-based; details: Cardiac atrium
Summary of the method: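 Male SD rats (230 ± 30 g) were anesthetized with i.p. chloral hydrate. Left atrium and right ventricle were isolated into Krebs-Henseleit solution at pH 7.4, gassed with 95% O2/5% CO2. Compound was added cumulatively at 0.1, 1.0, 10 and 50 μmol/L, with 10 min equilibration each. ERP was recorded before and after compound. Values are mean ± SEM, n = 3, compared by Student's t test.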

[3] = Effect on ventricular effective refractory period in right ventricle of Sprague-Dawley rat heart at 0.1 to 50 umol/L after 10 mins
HEK293 = assay: Selectivity ratio of IC50 for sodium channel in guinea pig ventricular myocytes to IC50 for human Kv1.5 channel expressed in HEK293 cells; format: cell-based
[4] = Inhibition of sodium channel in guinea pig ventricular myocytes by whole cell patch clamp technique; format: cell-based; details: Cavia porcellus, Ventricular myocyte
Summary of the method: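 Whole-cell I_Na was recorded in enzymatically isolated ventricular myocytes, using only quiescent, rod-shaped, striated cells, at 25 °C. Holding potential was -90 mV, with 30-ms pulses from -80 to +40 mV in 10-mV increments at 0.5 Hz. Compound was applied ≥5 min after current stabilized. IC50 came from cell-by-cell Hill fits, ≥3 cells per concentration, mean ± SD.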

[5] = biological target: T1, Potassium voltage-gated channel subfamily A member 5; assay: Inhibition of human Kv1.5 channel expressed in HEK293 cells at 10 uM by whole cell patch clamp technique; format: cell-based

Sequence of Voltage-gated inwardly rectifying potassium channel KCNH2 (Q12809 whole entry): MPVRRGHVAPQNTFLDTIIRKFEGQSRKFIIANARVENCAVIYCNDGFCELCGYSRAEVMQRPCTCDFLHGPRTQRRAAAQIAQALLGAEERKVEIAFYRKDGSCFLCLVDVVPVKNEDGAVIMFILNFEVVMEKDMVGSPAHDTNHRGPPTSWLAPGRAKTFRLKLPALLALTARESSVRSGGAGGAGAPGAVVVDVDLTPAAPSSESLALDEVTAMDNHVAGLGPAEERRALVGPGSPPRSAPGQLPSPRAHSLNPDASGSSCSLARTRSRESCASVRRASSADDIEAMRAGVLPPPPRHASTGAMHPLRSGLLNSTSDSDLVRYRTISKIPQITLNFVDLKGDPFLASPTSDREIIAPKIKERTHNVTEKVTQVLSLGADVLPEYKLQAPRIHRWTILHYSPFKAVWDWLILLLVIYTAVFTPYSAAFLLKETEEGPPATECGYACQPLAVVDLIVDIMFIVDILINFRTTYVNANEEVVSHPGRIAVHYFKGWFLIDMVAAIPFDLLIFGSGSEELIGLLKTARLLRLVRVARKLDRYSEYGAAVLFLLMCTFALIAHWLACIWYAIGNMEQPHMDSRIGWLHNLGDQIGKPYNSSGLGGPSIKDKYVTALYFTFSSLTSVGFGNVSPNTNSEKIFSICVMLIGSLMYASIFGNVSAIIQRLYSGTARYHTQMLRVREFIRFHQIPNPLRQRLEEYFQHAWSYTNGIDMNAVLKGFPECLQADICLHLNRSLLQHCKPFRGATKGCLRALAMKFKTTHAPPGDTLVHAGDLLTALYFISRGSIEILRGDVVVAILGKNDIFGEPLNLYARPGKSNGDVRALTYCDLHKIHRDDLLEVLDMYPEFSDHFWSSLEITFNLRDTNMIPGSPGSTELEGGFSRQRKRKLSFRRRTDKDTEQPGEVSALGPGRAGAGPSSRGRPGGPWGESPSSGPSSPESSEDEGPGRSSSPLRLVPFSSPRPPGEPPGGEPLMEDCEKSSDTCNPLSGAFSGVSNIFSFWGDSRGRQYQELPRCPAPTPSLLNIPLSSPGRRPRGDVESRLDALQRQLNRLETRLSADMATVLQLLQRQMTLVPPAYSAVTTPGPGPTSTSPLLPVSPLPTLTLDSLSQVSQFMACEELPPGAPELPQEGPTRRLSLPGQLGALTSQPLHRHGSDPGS
T1 sequence (P22460 whole entry): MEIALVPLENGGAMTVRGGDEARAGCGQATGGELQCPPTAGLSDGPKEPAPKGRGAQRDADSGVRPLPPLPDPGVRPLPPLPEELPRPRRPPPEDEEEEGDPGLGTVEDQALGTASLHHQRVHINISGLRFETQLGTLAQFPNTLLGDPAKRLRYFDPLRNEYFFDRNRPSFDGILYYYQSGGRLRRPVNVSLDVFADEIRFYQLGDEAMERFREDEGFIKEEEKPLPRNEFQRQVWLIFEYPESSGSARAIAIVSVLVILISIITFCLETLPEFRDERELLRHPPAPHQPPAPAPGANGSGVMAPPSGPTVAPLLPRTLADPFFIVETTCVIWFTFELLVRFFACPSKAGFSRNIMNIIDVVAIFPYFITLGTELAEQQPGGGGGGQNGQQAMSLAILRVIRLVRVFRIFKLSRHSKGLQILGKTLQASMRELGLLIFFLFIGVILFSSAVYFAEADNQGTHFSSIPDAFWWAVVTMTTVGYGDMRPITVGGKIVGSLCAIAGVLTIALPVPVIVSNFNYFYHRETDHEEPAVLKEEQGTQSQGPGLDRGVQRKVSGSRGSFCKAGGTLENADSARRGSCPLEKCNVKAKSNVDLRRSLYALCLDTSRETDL

Row | SMILES | IC50 [2] | inhibition [2] | other results
1 | COc1ccc(NC(=O)Cn2cc(CCNS(=O)(=O)c3ccc(OC)cc3)c3ccccc32)cc1 | 1.72 µM | Dose-dependent effect | Ratio IC50 (Homo sapiens): 5.95; IC50 [1]: 10.2 µM
2 | CCCCOc1ccc(S(=O)(=O)NC(Cc2ccccc2)C(=O)OC)cc1 (stereo not drawn) | 110 µM | Dose-dependent effect | 
3 | COC(=O)C(Cc1c[nH]c2ccccc12)NS(=O)(=O)c1ccc(OCC(C)C)cc1 (stereo not drawn) | 3.56 µM | Dose-dependent effect | 
4 | Cc1ccc(S(=O)(=O)N/N=C/c2cn(CC(=O)Nc3ccc(OC(F)(F)F)cc3)c3ccccc23)cc1 | 1.52 µM | Dose-dependent effect | 
5 | COc1ccc(NC(=O)Cn2cc(/C=N/NS(=O)(=O)c3ccc(C)cc3)c3ccccc32)cc1 | 16.9 µM | Dose-dependent effect | 
6 | COc1ccc2c(c1)c(/C=N/NS(=O)(=O)c1ccc(C)cc1)cn2CC(=O)Nc1ccc(Cl)cc1 | 0.51 µM | Dose-dependent effect | Activity (Rattus norvegicus): Dose-dependent effect; Ratio IC50 (Homo sapiens): 820; Activity [3]: Non-toxic; IC50 [1]: 418 µM; Ratio IC50 (HEK293): 103; IC50 [4]: 52.6 µM
7 | COc1ccc(S(=O)(=O)NCCc2cn(CC(=O)Nc3ccc(Cl)cc3)c3ccccc23)cc1 | 3.14 µM | Dose-dependent effect | 
8 | COC(=O)C(Cc1c[nH]c2ccccc12)NS(=O)(=O)c1ccc(C)cc1 (stereo not drawn) | 4.72 µM | Dose-dependent effect | 
9 | COC(=O)C(Cc1c[nH]c2ccccc12)NS(=O)(=O)c1ccc(F)cc1 (stereo not drawn) | 6.45 µM | Dose-dependent effect | 
10 | CCCCOc1ccc(S(=O)(=O)NCCc2c[nH]c3ccccc23)cc1 | 9.95 µM | Dose-dependent effect | Ratio IC50 (Homo sapiens): 0.32; IC50 [1]: 3.18 µM
11 | CCCCOc1ccc(S(=O)(=O)NCCc2cn(CC(=O)Nc3ccc(OC)cc3)c3ccccc23)cc1 | 6.21 µM | Dose-dependent effect | 
12 | COC(=O)C(Cc1c[nH]c2ccccc12)NS(=O)(=O)c1ccc(Br)cc1 (stereo not drawn) | 2.25 µM | Dose-dependent effect | 
13 | COc1ccc(NC(=O)Cn2cc(CCNS(=O)(=O)c3ccc(C)cc3)c3ccccc32)cc1 | 38.7 µM | Dose-dependent effect | 
14 | COc1ccc2c(c1)c(/C=N/NS(=O)(=O)c1ccc(C)cc1)cn2CC(=O)Nc1ccc(F)cc1F | 2.18 µM | Dose-dependent effect | 
15 | Cc1ccc(S(=O)(=O)NCCc2cn(CC(=O)Nc3ccc(Cl)cc3)c3ccccc23)cc1 | 12.9 µM | Dose-dependent effect | 
16 | CCC(=O)Oc1ccc(NC(=O)Cn2cc(/C=N/NS(=O)(=O)c3ccc(C)cc3)c3ccccc32)cc1 | 2.14 µM | Dose-dependent effect | 
17 | Cc1ccc(S(=O)(=O)N/N=C/c2cn(CC(=O)Nc3ccccc3)c3ccccc23)cc1 | 0.81 µM | Dose-dependent effect | Ratio IC50 (Homo sapiens): 53.9; IC50 [1]: 43.6 µM; Ratio IC50 (HEK293): 96.3; IC50 [4]: 78 µM
18 | COC(=O)C(Cc1c[nH]c2ccccc12)NS(=O)(=O)c1ccc(OC)cc1 (stereo not drawn) | 5.45 µM | Dose-dependent effect | 
19 | Cc1ccc(S(=O)(=O)N/N=C/c2cn(CC(=O)Nc3cc(C)ccc3C)c3ccccc23)cc1 | 1.77 µM | Dose-dependent effect | 
20 | CCCCOc1ccc(S(=O)(=O)NCCc2cn(CC(=O)Nc3ccc(Cl)cc3)c3ccccc23)cc1 | 185 µM | Dose-dependent effect | 
21 | Cc1ccc(S(=O)(=O)N/N=C/c2cn(CC(=O)Nc3ccccc3Cl)c3ccccc23)cc1 | 0.74 µM | Dose-dependent effect | Ratio IC50 (Homo sapiens): 25.2; IC50 [1]: 18.7 µM
22 | CCCCOc1ccc(S(=O)(=O)NC(Cc2c[nH]c3ccccc23)C(=O)OC)cc1 (stereo not drawn) | 8.37 µM | Dose-dependent effect | inhibition [5]: 52%
23 | Cc1ccc(S(=O)(=O)N/N=C/c2cn(CC(=O)Nc3ccc(C)c(C)c3)c3ccccc23)cc1 | 11.2 µM | Dose-dependent effect | 
24 | COC(=O)C(Cc1c[nH]c2ccccc12)NS(=O)(=O)c1ccc(OC(C)C)cc1 (stereo not drawn) | 3.93 µM | Dose-dependent effect | 
25 | COc1ccc2c(c1)c(/C=N/NS(=O)(=O)c1ccc(C)cc1)cn2CC(=O)Nc1ccccc1 | 3.73 µM | Dose-dependent effect | 
26 | COC(=O)C(Cc1c[nH]c2ccccc12)NS(=O)(=O)c1ccc(OC2CCCC2)cc1 (stereo not drawn) | 2.38 µM | Dose-dependent effect | 
27 | Cc1ccc(S(=O)(=O)N/N=C/c2cn(CC(=O)Nc3ccc(F)cc3F)c3ccccc23)cc1 | 0.25 µM | Dose-dependent effect | Activity (Rattus norvegicus): Dose-dependent effect; Ratio IC50 (Homo sapiens): 172; Activity [3]: Non-toxic; IC50 [1]: 43 µM; Ratio IC50 (HEK293): 459; IC50 [4]: 115 µM
28 | CCCCOc1ccc(S(=O)(=O)NC(Cc2c[nH]c3ccccc23)C(=O)O)cc1 (stereo not drawn) | 65.4 µM | Dose-dependent effect | 
29 | Cc1ccc(S(=O)(=O)N/N=C/c2cn(CC(=O)Nc3ccc(C)cc3C)c3ccccc23)cc1 | 24 µM | Dose-dependent effect | 
30 | Cc1ccc(S(=O)(=O)N/N=C/c2cn(CC(=O)Nc3ccc(Cl)cc3)c3ccccc23)cc1 | 1.9 µM | Dose-dependent effect | 
